The test system of data set [1] is Plasma. Description: Anticoagulant activity in human plasma assessed as prothrombin time at 1 mg/ml. It counts as functional. An outline of the steps:
(§1)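 Frozen human plasma (blood type A+) was used. Compounds were prepared at 1 mg/mL in a vehicle of 96% EtOH, 0.9% NaCl, 20% glycerol and phosphate buffer pH 7. Prothrombin time was measured by Quick method and reported in seconds and as INR, with SD from at least three measurements.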

In data set [2] the test system is Plasma. Description: Anticoagulant activity in Wistar albino rat plasma assessed as prothrombin time at 0.1 mg/kg, ip. The following applies: route intraperitoneal. In kind it is functional. In outline:
(§2)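 Adult Wistar rats (2.5 months, 220–250 g), three per compound and control, were given a single i.p. dose of 0.1 or 0.5 mg/kg in ethanol solution and sacrificed 24 h later. […] Plasma prothrombin time was measured by Quick method and reported in seconds and as INR, from at least three measurements.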

For data set [3], the system named is Plasma. Description: Anticoagulant activity in Wistar albino rat plasma assessed as prothrombin time at 0.5 mg/kg, ip. The settings on record: route intraperitoneal. In kind it is functional. In outline: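 Adult Wistar rats (2.5 months, 220–250 g), three per compound and control, were given a single i.p. dose of 0.1 or 0.5 mg/kg in ethanol solution and sacrificed 24 h later. Plasma prothrombin time was measured by Quick method and reported in seconds and as INR, from at least three measurements.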

Data set [4] has as its system Plasma. The experiment in a line: Anticoagulant activity in Wistar albino rat plasma assessed as fibrinogen level. It counts as functional. An outline of the steps: (§3)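 Adult albino Wistar rats (2.5 months old, 220–250 g), three per compound and control. […] Fibrin time and fibrinogen were determined on plasma. Fibrinogen was quantified by biuret method at 540 nm. At least three measurements, reported with standard deviation.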

Data set [5] concerns Plasma. The experiment in a line: Anticoagulant activity in Wistar albino rat plasma assessed as fibrin time. In kind it is functional. In outline:
as §3

The test system of data set [6] is Rattus norvegicus. The experiment in a line: Hepatotoxicity in Wistar albino rat assessed as change in serum bilirubin level at 0.5 mg/kg, ip measured after 24 hrs. It counts as toxicity, organism-based. The settings on record: in vivo. Further details: dose 0.5 mg/kg, route intraperitoneal.
Data set [7] deals with Rattus norvegicus. Description: Hepatotoxicity in Wistar albino rat assessed as change in serum AST level at 0.5 mg/kg, ip measured after 24 hrs. In kind it is toxicity, organism-based. Further details: dose 0.5 mg/kg, route intraperitoneal. The following applies: in vivo.
The test system of data set [8] is Rattus norvegicus. The experiment in a line: Hepatotoxicity in Wistar albino rat assessed as change in serum ALT level at 0.5 mg/kg, ip measured after 24 hrs. In kind it is toxicity, organism-based. The settings on record: in vivo. Further details: dose 0.5 mg/kg, route intraperitoneal.
Data set [9] deals with Rattus norvegicus. The experiment in a line: Hepatotoxicity in Wistar albino rat assessed as change in serum ALP level at 0.5 mg/kg, ip measured after 24 hrs. It counts as toxicity, organism-based. On the set-up: dose 0.5 mg/kg, route intraperitoneal. The following applies: in vivo.
Data set [10] concerns Rattus norvegicus. The experiment in a line: Hepatotoxicity in Wistar albino rat assessed as change in serum gamma-GT level at 0.5 mg/kg, ip measured after 24 hrs. It counts as toxicity, organism-based. On the set-up: dose 0.5 mg/kg, route intraperitoneal. The following applies: in vivo.
Data set [11] has as its system Rattus norvegicus. The experiment in a line: Hepatotoxicity in Wistar albino rat assessed as change in serum iron level at 0.5 mg/kg, ip measured after 24 hrs. It counts as toxicity, organism-based. On the set-up: dose 0.5 mg/kg, route intraperitoneal. The settings on record: in vivo.
The subject of data set [12] is Rattus norvegicus. The experiment in a line: Hepatotoxicity in Wistar albino rat assessed as change in serum protein level at 0.5 mg/kg, ip measured after 24 hrs. It counts as toxicity, organism-based. Further details: dose 0.5 mg/kg, route intraperitoneal. The following applies: in vivo.
Data set [13] concerns Rattus norvegicus. The experiment in a line: Hepatotoxicity in Wistar albino rat assessed as change in serum albumin level at 0.5 mg/kg, ip measured after 24 hrs. In kind it is toxicity, organism-based. On the set-up: dose 0.5 mg/kg, route intraperitoneal. The settings on record: in vivo.
Data set [14] concerns Plasma. The experiment in a line: Anticoagulant activity in human plasma assessed as international normalized ratio at 1 mg/ml. It counts as functional. In outline:
as §1

In data set [15] the test system is Plasma. Description: Anticoagulant activity in Wistar albino rat plasma assessed as international normalized ratio at 0.1 mg/kg, ip. It counts as functional. The settings on record: route intraperitoneal. In outline:
as §2

Data set [16] relates to Plasma. Description: Anticoagulant activity in Wistar albino rat plasma assessed as international normalized ratio at 0.5 mg/kg, ip. It counts as functional. The following applies: route intraperitoneal. In outline: as §2
For data set [17], the system named is Rattus norvegicus. The experiment in a line: Anticoagulant activity in Wistar rats in vivo assessed as prothrombin time.

Results on ten compounds are retold here after ChEMBL document CHEMBL2046403, “Biochemical and pharmacological evaluation of 4-hydroxychromen-2-ones bearing polar C-3 substituents as anticoagulants” (Eur J Med Chem, 2012).

The structures appear in SMILES notation.

Usually IC50 stands for the concentration at which inhibition is half-maximal. As for `CCN(CC)c1nc(-c2c(O)c3ccccc3oc2=O)cs1`, the figures for the PT in data set [1], in data set [2] and in data set [3] were 18.5 s, 8 s and 10 s, respectively. Besides, the Activity in data set [4] worked out at 1.4 g/L; in data set [6], 2 µmol/L; in data set [7] it was 254.8 U/L; in [8] it was 64.7 U/L; in data set [9], 192 U/L; in [10], 4.4 U/L. The Activity in data set [11] came to 25 µmol/L; in data set [12], 63.2 g/L; in [13], 36.7 g/L. The Time in [5] was determined as 44.9 s. The Ratio in data set [14] worked out at 1.75; in data set [15], 0.64; in data set [16], 0.67. For the same compound, the IC50 in [17] is 933 µM.
With `COC(=O)/C=C(/C)c1c(O)c2ccccc2oc1=O`, the values for the PT in data set [1], in data set [2] and in data set [3] were 20 s, 8 s and 9 s, respectively. The Activity in data set [4] came out at 1.8 g/L; in [6], 1.4 µmol/L; in data set [7] it was 154.3 U/L; in data set [8] it was 57.2 U/L; in data set [9] it was 333 U/L; in [10], 3 U/L. The Activity in [11] was found to be 54.2 µmol/L; in [12], 65.2 g/L; in data set [13], 39 g/L. Moreover, the Time in data set [5] came to 35.2 s. Moreover, the Ratio amounted to 1.9 in data set [14], 0.64 in data set [15] and 0.67 in [16]. Besides, in data set [17], the IC50 was 2750 µM.
For `O=c1oc2ccccc2c(O)c1-c1csc(Nc2ccc([N+](=O)[O-])cc2)n1`, the results for the PT in data set [1], in data set [2] and in data set [3] were 25 s, 8.1 s and 9.1 s, respectively. In addition, the Activity in [4] came to 1.8 g/L; in data set [6], 1.7 µmol/L; in [7], 264.4 U/L; in data set [8], 68.7 U/L; in [9] it was 204 U/L; in data set [10], 3.8 U/L. For the same compound, the Activity in [11] worked out at 14.8 µmol/L; in [12] it was 63 g/L; in data set [13], 37.2 g/L. Moreover, the Time in data set [5] turned out to be 33.7 s. In addition, the Ratio in data set [14] turned out to be 2.44; in data set [15], 0.65; in data set [16], 0.68. Further, the IC50 in [17] was 2340 µM.
On to `CC(=O)C(C(C)=O)=C(C)c1c(O)c2ccccc2oc1=O`, for which the PT in data set [1] is 17 s; in [2], 8.6 s; in data set [3] it was 9.6 s. In addition, the Activity is 2.47 g/L in data set [4]; 1.5 µmol/L in [6]; 201.4 U/L in [7]; 56.4 U/L in data set [8]; 223 U/L in data set [9]; 4.4 U/L in data set [10]. Moreover, the Activity was found to be 32.4 µmol/L in data set [11], 66.5 g/L in data set [12] and 40.6 g/L in data set [13]. Moreover, the Time in [5] is 24.6 s. The Ratio in [14] worked out at 1.55; in data set [15], 0.69; in data set [16], 0.72. Besides, in data set [17], the IC50 is 1380 µM.
For `COC(=O)/C(C(=O)O)=C(\C)c1c(O)c2ccccc2oc1=O`, the PT in data set [1] was determined as 20 s; in [2] it was 5.7 s; in [3], 8.7 s. Moreover, the Activity in data set [4] was 3.2 g/L; in [6] it was 1.8 µmol/L; in data set [7] it was 218.4 U/L; in data set [8], 51.8 U/L; in [9], 215 U/L; in data set [10], 4.4 U/L. Moreover, the results for the Activity in data set [11], in data set [12] and in [13] were 19.4 µmol/L, 62.8 g/L and 35.8 g/L, respectively. Further, the Time in data set [5] is reported as 19.4 s. Besides, the Ratio in data set [14] is reported as 1.9; in data set [15], 0.37; in data set [16], 0.48. Further, the IC50 in [17] is 3160 µM.
Turning to `Cc1ccccc1Nc1nc(-c2c(O)c3ccccc3oc2=O)cs1`, the PT amounted to 18.1 s in data set [1], 8.1 s in data set [2] and 8.1 s in [3]. Further, the Activity was determined as 2.1 g/L in data set [4]; 1.8 µmol/L in data set [6]; 263.4 U/L in data set [7]; 59.5 U/L in data set [8]; 318 U/L in data set [9]; 3.6 U/L in [10]. For the same compound, the results for the Activity in [11], in [12] and in data set [13] were 29.2 µmol/L, 69.2 g/L and 36.3 g/L, respectively. The Time in [5] is on record as 28.7 s. Also, the Ratio was determined as 1.7 in [14], 0.68 in data set [15] and 0.68 in data set [16]. Also, the IC50 in [17] was 5370 µM.
Consider `O=C(O)CCCCNc1nc(-c2c(O)c3ccccc3oc2=O)cs1`, for which the PT in data set [1] is listed as 22 s; in data set [2], 8 s; in data set [3] it was 10 s. Besides, the Activity in [4] was determined as 2.5 g/L; in data set [6] it was 1.2 µmol/L; in data set [7], 231.5 U/L; in data set [8], 52.6 U/L; in data set [9], 246 U/L; in [10] it was 3.5 U/L. In addition, the Activity in [11] was found to be 27.4 µmol/L; in data set [12], 71.5 g/L; in data set [13], 35.4 g/L. For the same compound, the Time in data set [5] came to 23.9 s. The Ratio in data set [14] came out at 2.1; in data set [15], 0.64; in [16] it was 0.67. Also, the IC50 in data set [17] is 933 µM.
Turning to `CC(=O)c1c(O)c2ccccc2oc1=O`, the values for the PT in [1], in data set [2] and in [3] were 14 s, 9.1 s and 9.5 s, respectively. Besides, the Activity in data set [4] worked out at 2.5 g/L; in data set [6], 1.7 µmol/L; in data set [7] it was 160.5 U/L; in [8] it was 34.8 U/L; in data set [9] it was 200 U/L; in data set [10] it was 3.8 U/L. Moreover, the Activity in data set [11] was 26.1 µmol/L; in data set [12] it was 63.8 g/L; in [13] it was 31.9 g/L. In data set [5], the Time is given as 44.9 s. In addition, the Ratio is given as 1.25 in data set [14], 0.9 in data set [15] and 0.9 in [16]. Further, in [17], the IC50 is 1700 µM.
Turning to `COC(=O)/C(C(C)=O)=C(/C)c1c(O)c2ccccc2oc1=O`, the PT in [1] stood at 19 s; in [2], 9.3 s; in data set [3], 9.8 s. Also, the Activity in data set [4] was 1.6 g/L; in [6], 1.7 µmol/L; in [7], 236.9 U/L; in [8], 65.5 U/L; in data set [9], 285 U/L; in data set [10] it was 2.8 U/L. The Activity was determined as 23.9 µmol/L in data set [11], 66.4 g/L in data set [12] and 38.9 g/L in data set [13]. Moreover, the Time in [5] turned out to be 40.7 s. Further, the Ratio in data set [14] came to 1.8; in data set [15] it was 0.92; in [16], 0.94. Further, the IC50 in [17] is 1150 µM.
For `O=c1oc2ccccc2c(O)c1-c1csc(Nc2cccc3ccccc23)n1`, the PT in data set [1] amounted to 27.5 s; in [2], 9.2 s; in [3], 9.7 s. Also, the Activity in [4] was 1.9 g/L; in [6], 2 µmol/L; in [7], 345.3 U/L; in data set [8], 85 U/L; in data set [9], 210 U/L; in data set [10], 4.3 U/L. The Activity in [11] came to 24.6 µmol/L; in data set [12], 72.8 g/L; in data set [13] it was 41.3 g/L. Moreover, in [5], the Time amounted to 33.2 s. Besides, the Ratio is recorded as 2.7 in [14], 0.94 in [15] and 0.94 in data set [16]. For the same compound, the IC50 in data set [17] was 589 µM.
